Experimental data published in ChEMBL document CHEMBL1135531, “Cardiovascular characterization of [1,4]thiazino[3,4-c][1,2,4]oxadiazol-1-one derivatives: selective myocardial calcium channel modulators” (J Med Chem, 2002).

Key:
[1] = species on record: Cavia porcellus; assay: Percent inhibition of calcium-induced contraction on K+-depolarized guinea-pig aortic strip at 5 x 10 e-5M; type: functional; conditions: Aorta
[2] = species on record: Cavia porcellus; assay: Effective drug concentration for negative inotropic activity was determined; Range is from 1.35-2.05 (10e-6 M); type: functional, organism-based
How it was run: (§1)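 Left atria from female guinea pigs (300-400 g) in Tyrode PSS, pH 7.4, 95% O2/5% CO2, 35 °C. Driven at 1 Hz with 0.6-0.8 ms pulses at about 50% threshold voltage; isometric force recorded. Cumulative 0.1-100 µM in DMSO (≤0.3% in bath), each added at steady state. EC50 by Probit log concentration-response analysis (n = 6-8), not calculated when maximum effect <50%.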

[3] = species on record: Cavia porcellus; assay: Negative inotropic activity in isolated guinea pig left atrium.; type: functional, Cardiac atrium
[4] = species on record: Cavia porcellus; assay: Negative chronotropic activity in isolated guinea pig right atrium.; type: functional, Cardiac atrium
[5] = species on record: Cavia porcellus; assay: Effective drug concentration for negative inotropic activity was determined; Range is from 0.41-0.72 (10e-6 M); type: functional; how it was run: as §1
[6] = species on record: Cavia porcellus; assay: Effective drug concentration for negative inotropic activity was determined; Range is from 0.55-0.93 (10e-6 M); type: functional; how it was run: as §1
[7] = species on record: Cavia porcellus; assay: Effective drug concentration for negative inotropic activity was determined; Range is from 0.43-0.56 (10e-6 M); type: functional; how it was run: as §1
[8] = species on record: Cavia porcellus; assay: Effective drug concentration for negative inotropic activity was determined; Range is from 1.03-1.45 (10e-6 M); type: functional; how it was run: as §1
[9] = species on record: Cavia porcellus; assay: Effective drug concentration for negative inotropic activity was determined; Range is from 0.23-0.43 (10e-6 M); type: functional; how it was run: as §1
[10] = species on record: Cavia porcellus; assay: Effective drug concentration for negative inotropic activity was determined; Range is from 1.34-2.19 (10e-6 M); type: functional, organism-based; how it was run: as §1
[11] = species on record: Cavia porcellus; assay: Effective drug concentration for negative inotropic activity was determined; Range is from 1.02-1.98 (10e-6 M); type: functional; how it was run: as §1
[12] = species on record: Cavia porcellus; assay: Effective drug concentration for negative inotropic activity was determined; Range is from 0.65-1.05 (10e-6 M); type: functional; how it was run: as §1
[13] = species on record: Cavia porcellus; assay: Effective drug concentration for negative inotropic activity; Range is from 0.41-0.65 (10e-6 M); type: functional; how it was run: as §1
[14] = species on record: Cavia porcellus; assay: Effective drug concentration for negative inotropic activity was determined; Range is from 0.18-0.30 (10e-6 M); type: functional; how it was run: as §1
[15] = species on record: Cavia porcellus; assay: Effective drug concentration for negative inotropic activity; type: functional; how it was run: as §1
[16] = species on record: Cavia porcellus; assay: Effective drug concentration for negative inotropic activity was determined; Range is from 2.35-3.10 (10e-6 M); type: functional; how it was run: as §1
[17] = species on record: Cavia porcellus; assay: Effective drug concentration for negative inotropic activity was determined; Range is from 0.46-0.92 (10e-6 M); type: functional; how it was run: as §1
[18] = species on record: Cavia porcellus; assay: Effective drug concentration for negative inotropic activity was determined; Range is from 1.35-2.23 (10e-6 M); type: functional, organism-based; how it was run: as §1
[19] = species on record: Cavia porcellus; assay: Effective drug concentration for negative inotropic activity was determined; Range is from 3.67-4.52 (10e-6 M); type: functional, organism-based; how it was run: as §1
[20] = species on record: Cavia porcellus; assay: Effective drug concentration for negative inotropic activity was determined; Range is from 0.61-0.85 (10e-6 M); type: functional; how it was run: as §1
[21] = species on record: Cavia porcellus; assay: Effective drug concentration for negative inotropic activity was determined; Range is from 1.67-2.83 (10e-6 M); type: functional, organism-based; how it was run: as §1
[22] = species on record: Cavia porcellus; assay: Effective drug concentration for negative inotropic activity was determined; Range is from 5.99-7.13 (10e-6 M); type: functional, organism-based; how it was run: as §1
[23] = species on record: Cavia porcellus; assay: Effective drug concentration for negative inotropic activity was determined; Range is from 0.53-0.64 (10e-6 M); type: functional; how it was run: as §1
[24] = species on record: Cavia porcellus; assay: Effective drug concentration (EC30) for negative chronotropic activity was determined; Range is from 0.064-0.075 (10e-6 M); type: functional
[25] = species on record: Cavia porcellus; assay: Effective drug concentration for negative inotropic activity was determined; Range is from 0.70-0.85 (10e-6 M); type: functional

SMILES | inhibition at 50 µM [1] [%] | Decrease [3] [%] | Decrease [4] [%] | other results
CC1=CSC(O)(c2ccc([N+](=O)[O-])cc2)c2noc(=O)n21 (centres undefined) | 19 | 73 | 16 | EC50 [2]: 1650 nM
COc1ccc(C2(O)SC=C(C)n3c2noc3=O)cc1 (centres undefined) | 18 | 76 | 12 | EC50 [5]: 520 nM
CC1=CSC(O)(c2ccc(C#N)cc2)c2noc(=O)n21 (centres undefined) | 13 | 76 | 30 | EC50 [6]: 760 nM
COc1cccc(C2(O)SC=C(C)n3c2noc3=O)c1 (centres undefined) | 10 | 86 | 16 | EC50 [7]: 490 nM
CC1=CSC(O)(c2ccc(F)cc2)c2noc(=O)n21 (centres undefined) | 8 | 74 | 10 | EC50 [8]: 1210 nM
CC1=CSC(O)(c2ccc(Br)cc2)c2noc(=O)n21 (centres undefined) | 12 | 97 | 18 | EC50 [9]: 320 nM
CC1=Cn2c(noc2=O)C(O)(c2ccc(Cl)cc2)S1 (centres undefined) | 15 | 71 | 11 | EC50 [10]: 1720 nM
CC1=C(C)n2c(noc2=O)C(O)(c2ccc(Cl)cc2)S1 (centres undefined) | 28 | 70 | 19 | EC50 [11]: 1420 nM
CC1=CSC(O)(c2ccc(Cl)cc2)c2noc(=O)n21 (centres undefined) | 26 | 80 | 18 | EC50 [12]: 800 nM
O=c1onc2n1-c1ccccc1SC2(O)c1ccc(Cl)cc1 (centres undefined) | 40 | 94 | 21 | EC50 [13]: 520 nM
CC1=CSC(O)(c2ccccc2)c2noc(=O)n21 (centres undefined) | 4 | 95 | 14 | EC50 [14]: 230 nM
CC1=CSC(OCC(C)C)(c2ccc(Cl)cc2)c2noc(=O)n21 (centres undefined) | 37 | 83 | 15 | EC50 [15]: 560 nM
COC1(c2ccc(Cl)cc2)SC=C(C)n2c1noc2=O (centres undefined) | 14 | 62 | 22 | EC50 [15]: 1540 nM
CC1=CSC(O)(c2ccc(-c3ccccc3)cc2)c2noc(=O)n21 (centres undefined) | 9 | 71 | 18 | EC50 [16]: 2650 nM
CC1=CSC(O)(c2cccc(Cl)c2)c2noc(=O)n21 (centres undefined) | 17 | 88 | 34 | EC50 [17]: 650 nM
CC1=CSC(O)(c2cccc([N+](=O)[O-])c2)c2noc(=O)n21 (centres undefined) | 19 | 68 | 13 | EC50 [18]: 1760 nM
O=c1onc2n1C=CSC2(O)c1ccc(Cl)cc1 (centres undefined) | 10 | 78 | 7 | EC50 [19]: 4070 nM
CC1=CSC(O)(c2cccc(C)c2)c2noc(=O)n21 (centres undefined) | 12 | 89 | 10 | EC50 [20]: 720 nM
CC1=CSC(O)(c2cccc(C(F)(F)F)c2)c2noc(=O)n21 (centres undefined) | 37 | 96 | 20 | EC50 [21]: 2170 nM
O=c1onc2n1C=CSC2(O)c1ccccc1 (centres undefined) | 11 | 74 | 14 | EC50 [22]: 6580 nM
CC1=CSC(O)(c2ccc(C)cc2)c2noc(=O)n21 (centres undefined) | 5 | 82 | 13 | EC50 [23]: 570 nM
COc1ccc([C@@H]2Sc3ccccc3N(CCN(C)C)C(=O)[C@@H]2OC(C)=O)cc1 [DILTIAZEM] | 88 | 78 | 94 | EC30 [24]: 70 nM; EC50 [25]: 790 nM
